Columns and labels:
SW-620 = test: Growth inhibition of human SW620 cells by sulforhodamine B assay; assay type: functional
HCT-15 = test: Growth inhibition of human HCT15 cells by sulforhodamine B assay; assay type: functional
COLO 205 = test: Growth inhibition of human COLO205 cells by sulforhodamine B assay; assay type: functional
NCI-H322M = test: Growth inhibition of human NCI-H322M cells by sulforhodamine B assay; assay type: functional
HOP-62 = test: Growth inhibition of human HOP62 cells by sulforhodamine B assay; assay type: functional
HFF = test: Cytotoxicity against HFF cells after 72 hrs by XTT assay; assay type: cell-based; conditions: Homo sapiens
In short: (§1)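 Cells grown at 37 °C, 5% CO2; HFF in DMEM with 10% FBS, PrEC in prostate epithelial growth medium. Adherent lines seeded overnight, suspension lines same day; compounds diluted from DMSO stocks into media at various final concentrations, 72 h exposure. XTT reagent added 4 h, absorbance 490 nm (reference 690 nm). Growth as % of vehicle; IC50 from sigmoidal dose-response fit; mean ± SEM, three independent experiments.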

[1] = Cytotoxicity against human BT-3 cells after 72 hrs by XTT assay; assay type: functional, cell-based; conditions: BT-3, 72 h; in short: as §1
[2] = Cytotoxicity against human NB-EBc1 cells after 72 hrs by XTT assay; assay type: functional, cell-based; conditions: NB-EBc1, 72 h; in short: as §1
MV4-11 = test: Cytotoxicity against human MV4-11 cells after 72 hrs by XTT assay; assay type: functional, cell-based; conditions: MV4-11, 72 h; in short: as §1
[3] = Cytotoxicity against human NB1643 cells after 72 hrs by XTT assay; assay type: functional, cell-based; conditions: NB-1643, 72 h; in short: as §1
Mus musculus [4] = test: Toxicity in NOD/SCID mouse assessed as potassium level at 5 to 50 mg/kg, […]; assay type: organism-based; parameters: dose 5-50 mg/kg, route oral; conditions: in vivo, po, 120 h
Mus musculus [5] = test: Toxicity in NOD/SCID mouse assessed as sodium level at 5 to 50 mg/kg, […] for 5 days; assay type: organism-based; parameters: dose 5-50 mg/kg; conditions: in vivo, po, 120 h
Mus musculus [6] = test: Toxicity in NOD/SCID mouse assessed as creatinine level at 5 to 50 mg/kg, […] for 5 days; assay type: organism-based; parameters: dose 5-50 mg/kg; conditions: in vivo, po, 120 h
Mus musculus [7] = test: Toxicity in NOD/SCID mouse assessed as calcium level at 5 to 50 mg/kg, iv and po for 5 days; assay type: organism-based; parameters: dose 5-50 mg/kg, route oral; conditions: in vivo, 120 h
[8] = Antitumor activity against human JeKo1 cells transplanted in NOD/SCID mouse assessed as tumor volume treated iv for 5 days relative to control; assay type: functional, JeKo-1
In short: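 Female NOD/SCID mice bearing JeKo-1 tumors transplanted day 1; IV dosing from day 4, daily for five days, at 5, 10, 25 or 50 mg/kg in 3.0% DMSO/6.5% Tween 80/5% glucose, 4 per group. Volume = (length × width²)/2, measured thrice weekly; T/C = median treated tumor volume ÷ median control volume.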

[9] = Growth inhibition of human MDA-MB-436 cells by sulforhodamine B assay; assay type: functional
Mus musculus [10] = test: Toxicity in NOD/SCID mouse assessed as alanine aminotransferase level at 5 to 50 mg/kg, […] for 5 days; assay type: organism-based; parameters: dose 5-50 mg/kg, route oral; conditions: in vivo, po, 120 h
[11] = Growth inhibition of human Hs 578T cells by sulforhodamine B assay; assay type: functional
PC-3 = test: Growth inhibition of human PC3 cells by sulforhodamine B assay; assay type: functional
A498 = test: Growth inhibition of human A498 cells by sulforhodamine B assay; assay type: functional
NCI/ADR-RES = test: Growth inhibition of human NCI/ADR-RES cells by sulforhodamine B assay; assay type: functional
OVCAR-5 = test: Growth inhibition of human OVCAR5 cells by sulforhodamine B assay; assay type: functional
IGROV-1 = test: Growth inhibition of human IGROV1 cells by sulforhodamine B assay; assay type: functional
SK-MEL-2 = test: Growth inhibition of human SK-MEL-2 cells by sulforhodamine B assay; assay type: functional
[12] = read-out: Log10GI50 (converted)
[13] = read-out: Log10LC50 (converted)

In the case of `CC(/C=C/[C@@H]1C[C@]2(CO2)CC(C)(C)O1)=C\C[C@H]1CC[C@@H](NC(=O)/C=C\[C@H](C)OC(=O)C(C)C)CC1`, the GI50 (SW-620; [12]) is reported as 0.0813 µM, the CC50 (SW-620; [13]) is reported as > 100 µM and the TGI (SW-620; read-out: Log10TGI (converted)) is reported as 12.9 µM. For the same compound, the GI50 (HCT-15; [12]) was 0.794 µM, the CC50 (HCT-15; [13]) was > 100 µM and the TGI (HCT-15; read-out: Log10TGI (converted)) was 34.7 µM. For the same compound, the GI50 (COLO 205; [12]) was 0.263 µM, the CC50 (COLO 205; [13]) was > 100 µM and the TGI (COLO 205; read-out: Log10TGI (converted)) was 1.12 µM. For the same compound, the GI50 (NCI-H322M; [12]) was 2 µM, the CC50 (NCI-H322M; [13]) was > 100 µM and the TGI (NCI-H322M; read-out: Log10TGI (converted)) was 22.4 µM. For the same compound, the GI50 (HOP-62; [12]) was 0.457 µM, the CC50 (HOP-62; [13]) was > 100 µM and the TGI (HOP-62; read-out: Log10TGI (converted)) was > 100 µM. The IC50 (HFF) was > 10 µM, the IC50 [1] was 4.41 µM and the IC50 [2] was 0.66 µM. The IC50 (MV4-11) was 0.3 µM, the IC50 [3] was 0.23 µM and the Activity (Mus musculus [4]) was “Non-toxic”. The Activity (Mus musculus [5]) was “Non-toxic”, the Activity (Mus musculus [6]) was “Non-toxic” and the Activity (Mus musculus [7]) was “Non-toxic”. The T/C [8] was “<=42%”, the GI50 [9, 12] was 0.229 µM and the CC50 [9, 13] was > 100 µM. For the same compound, the TGI ([9]; read-out: Log10TGI (converted)) was 16.2 µM, the Activity (Mus musculus [10]) was “Non-toxic” and the GI50 [11, 12] was 0.309 µM. The CC50 [11, 13] was > 100 µM, the TGI ([11]; read-out: Log10TGI (converted)) was 45.7 µM and the GI50 (PC-3; [12]) was 0.479 µM. The CC50 (PC-3; [13]) was > 100 µM, the TGI (PC-3; read-out: Log10TGI (converted)) was 38 µM and the GI50 (A498; [12]) was 3.39 µM. For the same compound, the CC50 (A498; [13]) was > 100 µM, the TGI (A498; read-out: Log10TGI (converted)) was 74.1 µM and the GI50 (NCI/ADR-RES; [12]) was 0.501 µM. For the same compound, the CC50 (NCI/ADR-RES; [13]) was > 100 µM, the TGI (NCI/ADR-RES; read-out: Log10TGI (converted)) was > 100 µM and the GI50 (OVCAR-5; [12]) was 8.32 µM. For the same compound, the CC50 (OVCAR-5; [13]) was > 100 µM, the TGI (OVCAR-5; read-out: Log10TGI (converted)) was > 100 µM and the GI50 (IGROV-1; [12]) was 0.851 µM. The CC50 (IGROV-1; [13]) was > 100 µM, the TGI (IGROV-1; read-out: Log10TGI (converted)) was > 100 µM and the GI50 (SK-MEL-2; [12]) was 0.257 µM. For the same compound, the CC50 (SK-MEL-2; [13]) was > 100 µM and the TGI (SK-MEL-2; read-out: Log10TGI (converted)) was 3.55 µM.

Reference: ChEMBL document CHEMBL1154676, “Synthetic mRNA splicing modulator compounds with in vivo antitumor activity” (J Med Chem, 2009)
